Laboratory results as given in paper PMC4545405 (ACS chemical biology, 2013).
Where two headings read alike, the source gives them in different places.

Tests used:
[1] = test system: WspR with C49A substitution; assay: DGC activity assay of C49A WspR; format: biochemical, Pseudomonas aeruginosa; details: 50 μM
Outline: (§1)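 Purified WspR point mutants (C49A, C240A, or AxxA at the RxxD I-site), expressed from cloned alleles. Diguanylate cyclase activity measured by thin-layer chromatography (TLC) with test compound or cdiGMP at 50 μM, against a DMSO control. Compounds were dissolved in DMSO.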

[2] = test system: AxxA WspR (RxxD I-site abolished); assay: DGC activity assay of AxxA WspR; format: biochemical, Pseudomonas aeruginosa; details: 50 μM
Outline: as §1

[3] = test system: WspR with C240A substitution; assay: DGC activity assay of C240A WspR; format: biochemical, Pseudomonas aeruginosa; details: 50 μM
Outline: as §1

PelD = PelD (Pseudomonas aeruginosa, UniProt A0A0H2ZD98); assay: DRaCALA / DRaCALA-HTS inhibition of 32P-cdiGMP binding to PelD; details: for fraction bound of 32P-cdiGMP to PelD in DRaCALA-HTS: NCC1 library screen, cutoff 3 standard deviations below the average
PA14 pMMB-WspR = assay: Crystal violet pellicle assay, DGC-dependent biofilm formation; format: cell-based, Pseudomonas aeruginosa; details: IPTG-induced WspR, static incubation 30 °C, 16 hours
WspR [4] = molecular target: T1, WspR (Pseudomonas aeruginosa, UniProt Q9HXT9); assay: DRaCALA inhibition of 32P-cdiGMP binding to WspR
PA14 ΔretS = assay: Crystal violet pellicle assay, DGC-independent biofilm formation; format: cell-based, Pseudomonas aeruginosa
WspR [5] = molecular target: T1, WspR; assay: WspR DGC activity assay by TLC; format: biochemical; details: for DGC activity of wild-type WspR (inhibition): 50 μM; for WspR activity after DTT treatment of preincubated WspR: with DTT
P. aeruginosa PA14 = assay: Growth curves; format: cell-based, Pseudomonas aeruginosa; details: 50 μM, LB, 37 °C, 16 hours, vs DMSO
Outline: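 P. aeruginosa PA14 grown overnight in LB at 37 °C with shaking, then subcultured in LB with 50 μM test compound or 2% DMSO alone. Grown with shaking at 37 °C for 16 h. A600 read every 5 minutes.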

[6] = test system: P. aeruginosa PA14 overexpressing DGCs; assay: Swim motility assay of PA14 overexpressing DGCs; format: cell-based, Pseudomonas aeruginosa; details: for change in swimming motility compared to the DMSO control: PA14 overexpressing PA0847, IPTG; for change in swimming motility compared to the DMSO control / increase in swimming diameter compared to the DMSO control: 50 μM
[7] = test system: PDE (RocR, PvrR, FimX) or PilZ (Alg44, PA3353) proteins; assay: DRaCALA inhibition of 32P-cdiGMP binding to PDE and PilZ proteins; design: species or system P. aeruginosa; details: Eb 50 μM
Outline: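 Purified protein was mixed with ³²P-cdiGMP in the presence of 50 μM test compound or DMSO, then spotted on nitrocellulose. Spots were imaged by phosphorimager. Fraction bound = corrected bound-ligand intensity ÷ total spot intensity.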

Alg44 = Alg44 (Pseudomonas aeruginosa, UniProt Q9HY69); assay: DRaCALA / DRaCALA-HTS binding of 32P-cdiGMP to Alg44; details: for Kd: Kd of Alg44 binding to 32P-cdiGMP
[8] = PA14 overexpressing PA1107, IPTG
[9] = PA14 overexpressing PA1120, IPTG
[10] = PA14 overexpressing PA1727, IPTG

Chain of Alg44 (Q9HY69 whole entry): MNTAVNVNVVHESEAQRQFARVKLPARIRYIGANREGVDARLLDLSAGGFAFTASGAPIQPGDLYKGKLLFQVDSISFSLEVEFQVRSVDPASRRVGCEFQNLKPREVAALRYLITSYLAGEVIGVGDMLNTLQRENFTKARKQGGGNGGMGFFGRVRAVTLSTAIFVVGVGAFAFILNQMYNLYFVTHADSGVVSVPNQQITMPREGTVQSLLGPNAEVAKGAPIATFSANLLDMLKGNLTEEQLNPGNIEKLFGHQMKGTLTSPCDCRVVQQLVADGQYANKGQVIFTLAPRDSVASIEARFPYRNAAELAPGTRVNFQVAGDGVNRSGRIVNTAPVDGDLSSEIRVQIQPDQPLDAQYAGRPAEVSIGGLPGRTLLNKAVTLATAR

Structure (SMILES)	DGC activity of C49A WspR (inhibition) [1]	DGC activity of AxxA WspR (inhibition) [2]	DGC activity of C240A WspR (inhibition) [3]	fraction bound of 32P-cdiGMP to PelD in DRaCALA-HTS (PelD)	reduction of biofilm formation compared to the DMSO control (PA14 pMMB-WspR)	DGC-independent biofilm formation (PA14 ΔretS)	DGC activity of wild-type WspR (inhibition) (WspR [5])	WspR activity after DTT treatment of preincubated WspR (WspR [5])	growth of P. aeruginosa PA14 (P. aeruginosa PA14)	change in swimming motility compared to the DMSO control [6]	increase in swimming diameter compared to the DMSO control [6, 8]	increase in swimming diameter compared to the DMSO control [6, 9]	increase in swimming diameter compared to the DMSO control [6, 10]	increase in swimming diameter compared to the DMSO control ([6]; PA14 overexpressing WspR, IPTG)	reduction of 32P-cdiGMP binding to PDE or PilZ proteins [7]	further results
O=c1c2ccccc2[se]n1-c1ccccc1 [Eb, ebselen]	still susceptible to inhibition	no longer inhibited	completely refractory	below the positive cutoff of 3 standard deviations below the average	~ 40%	Neither Eb nor EbO reduced biofilm formation	inhibited	returned WspR activity to the level of the DMSO control	No difference in growth	no change in swimming motility	3.4 fold	2.5 fold	1.1 fold	2 fold	≤ 25%	IC50 (PelD): 5 ± 2 µM; inhibition at 50 µM (PelD; read-out: reduction of cdiGMP binding to PelD): 80%; IC50 (WspR [4]): 13.6 ± 0.5 µM; inhibition at 50 µM (WspR [4]; read-out: reduction of cdiGMP binding to WspR): 90%; inhibition at 50 µM (WspR [5]; read-out: reduction of WspR activity (velocity)): 87%; WspR velocity at varying substrate and Eb concentrations (WspR [5]; varying substrate concentrations): reduced WspR velocity in a concentration dependent manner
O=C1c2ccccc2[Se](=O)N1c1ccccc1 (centres unmarked) [EbO, ebselen oxide]	still susceptible to inhibition	no longer inhibited	completely refractory		~ 40%	Neither Eb nor EbO reduced biofilm formation	inhibited	returned WspR activity to the level of the DMSO control	No difference in growth	no change in swimming motility	4 fold	3.4 fold	1.3 fold	2.5 fold	did not reduce	reduction of cdiGMP binding to PelD (PelD; compared to the DMSO control, Eb 50 μM): ~ 60%; IC50 (PelD; read-out: IC50 for PelD (inhibition of cdiGMP binding), DRaCALA): 5 ± 2 µM; IC50 for WspR (inhibition of cdiGMP binding) (WspR [4]; DRaCALA): did not show inhibition; reduction of cdiGMP binding to WspR (WspR [4]; compared to the DMSO control, Eb 50 μM, no preincubation): ~ 30%; reduction of 32P-cdiGMP binding to WspR after preincubation (WspR [4]; preincubation of WspR for 30 minutes before addition of 32P-cdiGMP): 86%; reduction of WspR activity (velocity) (WspR [5]; 10 μM GTP, inhibitor 50 μM): 87%; reversal of cdiGMP-mediated repression of swimming, concentration dependence ([6]; PA14 overexpressing PA3702, IPTG, different concentrations): at a lower concentration
Nc1nc2c(ncn2[C@@H]2O[C@@H]3COP(=O)(O)O[C@H]4[C@@H](O)[C@H](n5cnc6c(=O)[nH]c(N)nc65)O[C@@H]4COP(=O)(O)O[C@H]3[C@H]2O)c(=O)[nH]1 [cdiGMP, cyclic-di-GMP]	still susceptible to inhibition	no longer inhibited	inhibited	no binding was observed			inhibited									average fraction bound of 32P-cdiGMP to Alg44 with cdiGMP competitor (Alg44; 384-well plate, 25 μM unlabeled cdiGMP): 0.007±0.005; Kd (Alg44; 384 well format, HTS-DRaCALA): 0.239 ± 0.007 µM; Kd (Alg44; fraction bound in individual reaction mixtures): 0.38 ± 0.02 µM
